From ChEMBL document CHEMBL5608187, “Discovery of pyridoquinoxaline-based new P-gp inhibitors as coadjutant against Multi Drug Resistance in cancer” (Eur J Med Chem, 2024)

Assays:
Assay type in all cases: cell-based; call rule not given here
[1] = target: T1, ATP-dependent translocase ABCB1 (Homo sapiens, UniProt P08183); assay: Inhibition of P-gp in human CAKI-2 cells assessed as increase in green fluorescence intensity at 0.1 to 10 uM incubated for 15 mins followed by incubation with EFFLUX-ID Green Detection Reagent and Hoeschst-33342 dye and measured after 30 mins by fluorescence analysis; conditions: caki-2, 0.25 h, dose 0.1-10 µM
Outline: (§1)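 5000 cells/well in phenol-red-free medium plated 24 h before; compounds 0.1, 1, 10 µM for 15 min, then EFLUXX-ID Green reagent (1:200) plus Hoechst-33342 1 µg/mL, 30 min 37 °C. Widefield imaging; median green intensity from 250 cells per well normalized to untreated wells. Mean ± SD of three wells; one-tailed t-test.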

[2] = target: T1, ATP-dependent translocase ABCB1; assay: Inhibition of P-gp in human A498 cells assessed as increase in green fluorescence intensity at 0.1 to 10 uM incubated for 15 mins followed by incubation with EFFLUX-ID Green Detection Reagent and Hoeschst-33342 dye and measured after 30 mins by fluorescence analysis; conditions: a498, 0.25 h, dose 0.1-10 µM; outline: as §1
[3] = target: T1, ATP-dependent translocase ABCB1; assay: Inhibition of P-gp in human HT1197 cells assessed as increase in green fluorescence intensity at 0.1 to 10 uM incubated for 15 mins followed by incubation with EFFLUX-ID Green Detection Reagent and Hoeschst-33342 dye and measured after 30 mins by fluorescence analysis; conditions: ht1197, 0.25 h, dose 0.1-10 µM; outline: as §1
[4] = target: T1, ATP-dependent translocase ABCB1; assay: Inhibition of P-gp in human HCT-15 cells assessed as increase in green fluorescence intensity at 0.1 to 10 uM incubated for 15 mins followed by incubation with EFFLUX-ID Green Detection Reagent and Hoeschst-33342 dye and measured after 30 mins by fluorescence analysis; conditions: hct-15, 0.25 h, dose 0.1-10 µM; outline: as §1

T1 sequence (P08183 whole entry): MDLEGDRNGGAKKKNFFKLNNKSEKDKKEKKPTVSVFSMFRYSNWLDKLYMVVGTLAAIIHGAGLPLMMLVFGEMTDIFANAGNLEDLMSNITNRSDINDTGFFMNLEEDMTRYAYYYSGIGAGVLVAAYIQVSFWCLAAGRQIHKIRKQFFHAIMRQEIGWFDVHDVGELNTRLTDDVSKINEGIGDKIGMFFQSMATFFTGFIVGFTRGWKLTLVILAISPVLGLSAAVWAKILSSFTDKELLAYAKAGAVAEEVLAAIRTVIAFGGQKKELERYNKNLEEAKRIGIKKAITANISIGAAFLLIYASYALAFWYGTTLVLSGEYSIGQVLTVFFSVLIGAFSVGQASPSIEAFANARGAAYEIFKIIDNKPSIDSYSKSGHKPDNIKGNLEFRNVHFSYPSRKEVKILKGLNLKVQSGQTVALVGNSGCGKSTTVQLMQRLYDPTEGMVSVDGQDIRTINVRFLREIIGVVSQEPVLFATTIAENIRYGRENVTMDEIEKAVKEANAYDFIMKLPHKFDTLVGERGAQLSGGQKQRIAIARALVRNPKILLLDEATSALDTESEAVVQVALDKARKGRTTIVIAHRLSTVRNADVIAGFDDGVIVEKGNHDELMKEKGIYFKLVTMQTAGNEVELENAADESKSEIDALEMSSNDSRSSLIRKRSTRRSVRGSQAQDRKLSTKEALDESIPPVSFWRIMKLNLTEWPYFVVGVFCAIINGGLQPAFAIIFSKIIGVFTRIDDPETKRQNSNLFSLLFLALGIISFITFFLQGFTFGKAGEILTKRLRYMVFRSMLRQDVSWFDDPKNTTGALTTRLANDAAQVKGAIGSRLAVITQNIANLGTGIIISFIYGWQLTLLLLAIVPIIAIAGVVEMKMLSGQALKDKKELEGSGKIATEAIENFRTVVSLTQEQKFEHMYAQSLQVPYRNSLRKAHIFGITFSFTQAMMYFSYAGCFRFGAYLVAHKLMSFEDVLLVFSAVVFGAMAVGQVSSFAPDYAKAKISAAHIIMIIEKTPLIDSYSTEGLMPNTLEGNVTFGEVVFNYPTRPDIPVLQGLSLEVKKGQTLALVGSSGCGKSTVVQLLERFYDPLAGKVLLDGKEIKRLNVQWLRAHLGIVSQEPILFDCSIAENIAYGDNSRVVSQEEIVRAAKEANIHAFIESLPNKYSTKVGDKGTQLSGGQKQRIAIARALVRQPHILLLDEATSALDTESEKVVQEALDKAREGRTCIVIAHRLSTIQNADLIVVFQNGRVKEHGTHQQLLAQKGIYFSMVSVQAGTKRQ

| SMILES | inhibition (INH) [1] | inhibition (INH) [2] | inhibition (INH) [3] | inhibition (INH) [4] |
| --- | --- | --- | --- | --- |
| O=C(Nc1ccc(Cl)c(Cl)c1)c1ccccc1OCc1nc2cc3cccnc3cc2nc1COc1ccccc1C(=O)Nc1ccc(Cl)c(Cl)c1 | Active | Not Active | Active | Active |
| COc1cc(NC(=O)c2cc(Cl)ccc2OCc2nc3cc4cccnc4cc3nc2COc2ccc(Cl)cc2C(=O)Nc2cc(OC)c(OC)c(OC)c2)cc(OC)c1OC | Active | Not Active | Active | Active |
| N#Cc1ccc(OCc2nc3cc4cccnc4cc3nc2COc2ccc(C#N)cc2)cc1 | Active | Not Active | Active | Active |
| COc1cc(NC(=O)c2cc(Cl)ccc2OCc2nc3cc4cccnc4cc3nc2COc2ccc(Cl)cc2C(=O)Nc2cc(OC)cc(OC)c2)cc(OC)c1 | Active | Not Active | Active | Active |

Continued, values first:

| inhibition (INH) [1] | inhibition (INH) [2] | inhibition (INH) [3] | inhibition (INH) [4] | SMILES |
| --- | --- | --- | --- | --- |
| Active | Not Active | Active | Active | COc1ccc(NC(=O)c2cc(Cl)ccc2OCc2nc3cc4cccnc4cc3nc2COc2ccc(Cl)cc2C(=O)Nc2ccc(OC)cc2)cc1 |
| Active | Not Active | Active | Active | COC(=O)c1ccc(OCc2nc3cc4cccnc4cc3nc2COc2ccc(C(=O)OC)cc2OC)c(OC)c1 |
| Active | Not Active | Active | Active | COc1ccc(NC(=O)c2ccccc2OCc2nc3cc4cccnc4cc3nc2COc2ccccc2C(=O)Nc2ccc(OC)cc2)cc1 |
| Active | Not Active | Active | Active | COC(=O)c1ccccc1SCc1nc2cc3cccnc3cc2nc1CSc1ccccc1C(=O)OC |
